Hits are enriched below; roughly 4.1% of the tested compounds scored in any of these assays.
NF-kB expr up: raises NF-kB expression in human neuronal cells. NF-kB reporter expression; stronger effect = higher value. fold change at 12.5 µM. 190,000 tested, 1.6% active; in the data active = fold change above about 3.3
FLuc act counter: affects firefly luciferase, flagging false hits in luciferase stimulation screens. activation factor at 10 µM. ATPlite luciferase biochemical, luminescence, 10 min; 0 = ATP-free wells, 1 = DMSO control. AID 1027. 200,000 tested, under 10 active. P08659;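 active = luciferase activation factor, scaled between plate controls, of at least 2 with compound at 10 µM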
Target sequence (P08659 whole entry, looked up): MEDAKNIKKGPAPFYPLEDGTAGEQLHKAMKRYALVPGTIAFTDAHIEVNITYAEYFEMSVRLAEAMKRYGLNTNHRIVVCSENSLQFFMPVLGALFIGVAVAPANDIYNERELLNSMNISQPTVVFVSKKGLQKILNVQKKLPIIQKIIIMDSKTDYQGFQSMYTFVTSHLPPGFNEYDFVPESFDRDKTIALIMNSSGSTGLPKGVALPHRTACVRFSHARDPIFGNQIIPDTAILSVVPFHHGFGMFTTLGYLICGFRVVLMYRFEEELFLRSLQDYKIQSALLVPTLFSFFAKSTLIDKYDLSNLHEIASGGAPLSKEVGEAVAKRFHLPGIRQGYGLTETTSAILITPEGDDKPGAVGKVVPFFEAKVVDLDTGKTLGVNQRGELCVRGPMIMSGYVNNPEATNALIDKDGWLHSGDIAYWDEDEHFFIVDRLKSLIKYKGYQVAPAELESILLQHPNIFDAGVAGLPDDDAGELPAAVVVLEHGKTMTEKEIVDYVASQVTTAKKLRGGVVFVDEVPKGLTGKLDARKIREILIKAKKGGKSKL
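Assay system: Luciferase/luciferin reagent mix; Medium: PBS as buffer for the ATP substrate; Dosing: test compounds dosed from 2 mM stocks in 100% DMSO; Times: 10 min, room temperature; Signal: luminescence from luciferase reaction; Read-out: luciferase activation; Controls: No-ATP low control, compound-free enzyme-plus-ATP high control.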
APP 5'UTR act: APP 5'UTR luciferase reporter activation | SH-SY5Y APP 5'UTR luciferase reporter, luminescence; zero percent = DMSO vehicle wells | activation, % at 2 µM | 190,000 tested, 1% active | AID 1276;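 active = activation above a set limit, based on mean plus 3 SD of controls, cut at about 140% in these data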
FLuc inhib CS: counter-screen for luciferase assay inhibitors: firefly luciferase inhibition | ATPLite firefly luciferase biochemical luminescence, 10 min | inhibition, % at 10 µM | 200,000 tested, 1.5% active | AID 1006;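 active = inhibition above about 50% when tested at 10 µM, limit read from the data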
STAT1 act: activators of IFN-gamma induced STAT1 signaling. NIH 3T3 STAT1-luciferase reporter, luminescence; 100% = IFN-gamma alone, no compound. activation (% of control), % at 5.5 µM. 200,000 tested, 2.6% active. AID 932;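 active = activation above the screen-wide mean activation plus 3 SD, cut at about 130% in these data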;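 note: raw ratio to IFN-gamma control signal so 100% means no change and 0% no light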
* hit, by the source's call; nt = no result given.

SMILES | NF-kB expr up | FLuc act counter | APP 5'UTR act | FLuc inhib CS | STAT1 act
COc1ccc(/C=C/c2noc(-c3ccccc3O)n2)cc1 | 1 | 0.5 | 71 | 54* | 100
COc1ccc(/C=N/NC(=O)c2c(C)nnn2-c2nonc2N)cc1OC | 0.84 | 1.1 | 4 | -8 | 102
Cc1occc1C(=O)N/N=C/C=C/c1ccccc1 | 2.6 | 0.9 | 55 | 14 | 146*
CC1CCN(C(=O)Cn2nnc(-c3cccs3)n2)CC1 | 2.1 | 1 | 54 | 3 | 129*
Cc1ccc2cc(/C=N/Nc3nc4ccccc4[nH]3)c(Cl)nc2c1 | 1.9 | 0.1 | 86 | 94* | 95
Cn1c(=O)c2cc(S(=O)(=O)NCCC(=O)NCC3CCCO3)ccc2n(C)c1=O (stereo not drawn) | 1.2 | 1 | 16 | -2 | 96
O=C(Nc1ccccn1)C12CC3CC(CC(C3)C1)C2 | 1.4 | 1 | -12 | 0 | 98
c1ccc(-c2ccccc2-c2nc(-c3cccnc3)no2)cc1 | 0.86 | 1.1 | -12 | -8 | 100
Cc1cnc(NC(=O)COc2ccccc2Cl)s1 | 1.1 | 0.1 | 100 | 91* | 45
CN(C)c1ccc(NC(=O)CCn2c(=S)oc3ccccc32)cc1 | 1.2 | 1 | 106 | 2 | 134*
CC1(C)CC(=O)C(C=Nc2ccc3c(c2)OCO3)=C(O)C1 | 1.6 | 0.9 | 20 | 13 | 132*
CC1CC(C)CN(c2ncnc3c2cnn3Cc2ccc(Cl)cc2)C1 (stereo not drawn) | 0.86 | 1.1 | -6 | -9 | 97
CC(C)c1ccc2oc(-c3cc(N)ccc3O)nc2c1 | 2.4 | 0.1 | 158* | 93* | 116
CC(=O)Nc1ccc2c(c1)C(=O)N(c1ccc(C)cc1)C2=O | 1.3 | 1 | 18 | 2 | 120
O=C1CN(CC(=O)Nc2cccc(Cl)c2Cl)c2ccccc2N1 | 1.1 | 1.1 | 44 | -12 | 93
Cc1ccc(C2/C(=C(/O)c3cnn(-c4ccccc4)c3C)C(=O)C(=O)N2CCN2CCOCC2)o1 (stereo not drawn) | 1.6 | 0.8 | 64 | 20 | 117
CC1CCN(C(=O)C(C)c2ccc([N+](=O)[O-])cc2)CC1 (stereo not drawn) | 0.98 | 1.1 | 17 | -6 | 102
CC(NC(=O)CCc1nnc(Cc2cccc(C(F)(F)F)c2)o1)C1CC1 (stereo not drawn) | 2 | 1.1 | 28 | -6 | 126
Cc1ccc(Nc2n[nH]c(C)c2[N+](=O)[O-])cc1 | 3.1 | 0.9 | 54 | 10 | 147*
CS(=O)(=O)Cc1nc2ccccc2oc1=O | 4.7* | 1.1 | -12 | -8 | 95
COC(=O)c1ccccc1NC(=O)CSc1nc(O)cc(=O)n1C1CCCC1 | 1 | 1 | 6 | -2 | 103
COC(=O)c1sc(NC(=S)NC(=O)c2ccccc2)nc1C | 1 | 0.4 | 84 | 63* | 110
COc1cccc(Nc2nc(-c3cccc(N4C(=O)c5ccccc5C4=O)c3)cs2)c1 | 1.6 | 0.9 | 19 | 9 | 100
Cc1nc2ccccc2cc1C(=O)N/N=C/c1ccccc1[N+](=O)[O-] | 1.2 | 1 | 4 | -5 | 97
CCOC(=O)N1CCN(C(=O)CCSc2ccccc2)CC1 | 1.8 | 1 | 75 | -3 | 134*
SMILES | NF-kB expr up | FLuc act counter | APP 5'UTR act | FLuc inhib CS | STAT1 act
CC(C)(C)NCC1(CO)SC(N)=NC1=O (stereo not drawn) | 1.5 | 1.1 | 10 | -8 | 98
COc1ccc(CNC(=O)c2cnn3c(C(F)F)cc(C)nc23)cc1OC | 1.1 | 1 | -10 | -4 | 93
CCOC(=O)c1cnn(-c2ncnc3c2cnn3Cc2ccccc2)c1N | nt | nt | -11 | nt | 98
Cc1ccc(-n2cc(C(=O)c3ccccc3O)cn2)cc1 | 3.1 | 0.3 | 100 | 68* | 89
CC(C)CC(C(=O)NC(C)(C)C)N(CC1CCCO1)C(=O)c1snc(C(N)=O)c1N (stereo not drawn) | 0.24 | 1 | 6 | -3 | 104
COc1cc(SC)ccc1C(=O)Nc1nccs1 | 1 | 0.1 | 190* | 92* | 70
O=c1oc2ccc(Br)cc2cc1-c1nc2ccccc2o1 | 1.2 | 1 | 2 | -3 | 103
CN1CCN(CC(O)COc2ccc(C34CC5CC(CC(C5)C3)C4)cc2)CC1 (stereo not drawn) | 0.59 | 1 | 19 | -2 | 103
CCOC(=O)CC(=O)CSc1nc2ccc(C)cc2cc1C#N | 8.3* | 1 | 32 | 4 | 137*
Cc1nn(-c2ccccc2)c(Cl)c1C(=O)Nc1c(C)n(C)n(-c2ccccc2)c1=O | 0.92 | 1 | 3 | -2 | 102
C=CCc1cccc([C@@H]2[C@@H](C)CC[C@H]3C(=O)N4[C@@H](c5cc(OC)c(OC)c(OC)c5)c5[nH]c6ccccc6c5C[C@H]4C(=O)N23)c1 | 0.77 | 1 | 3 | 2 | 99
CC(C)Cc1cc(C(=O)Nc2cc(C(F)(F)F)ccc2Cl)no1 | 1.1 | 1 | 17 | -3 | 98
N#C/C(=C\c1ccccc1C(F)(F)F)C(=O)Nc1ccccc1 | 1.2 | 1.1 | 12 | -7 | 103
COc1ccc(N/C=C\C(=O)c2ccc(C)cc2)cc1OC | 2.6 | 0.8 | 17 | 16 | 143*
CC1Cc2ccccc2N1C(=O)CSc1nccc(=O)[nH]1 (stereo not drawn) | 1.1 | 1.1 | -4 | -6 | 104
CN(C)c1ccc(NC(=O)c2cccc(C(=O)Nc3ccc(N(C)C)cc3)n2)cc1 | 0.42 | 0.4 | 46 | 56* | 119
N#C/C(=C/c1cccs1)c1nc2ccccc2[nH]1 | 1.6 | 1 | 69 | 3 | 145*
Cc1cc(SC(C)C(=O)Nc2ncc(Cl)cc2Cl)nc2ccccc12 (stereo not drawn) | 3.4* | 1 | -1 | -5 | 103
COc1ccc(N2C(=O)CC(S/C(N)=N/N=C(\C)c3cccs3)C2=O)cc1 (stereo not drawn) | 1.1 | 1.1 | -4 | -6 | 100
Cc1ccccc1OCC(=O)N/N=C/c1ccc2c(c1)OCCO2 | 1.3 | 0.8 | nt | 19 | 107
O=C(Nc1ccc2c(c1)OCCO2)c1cccnc1 | 1.5 | 0.8 | 27 | 17 | 129*
S=C(Nc1ccccc1Cl)N1CCC(c2ccccc2)C1 (stereo not drawn) | 3.4* | 0.8 | 130 | 21 | 148*
Cc1ccc(Nc2nc(COC(=O)C3CC3)cs2)cc1 | 3.6* | 0.5 | 95 | 53* | 125
O=C(O)c1cc(-c2c[nH]c3ccccc23)nc2ccc3ccccc3c12 | 1.2 | 0.2 | 11 | 80* | 89
Cc1cc(=O)oc(C)c1C(=O)NCc1cccnc1 | 1 | 1 | -9 | -2 | 101
SMILES | NF-kB expr up | FLuc act counter | APP 5'UTR act | FLuc inhib CS | STAT1 act
COc1ccc(-c2nc(-c3cccc(C)c3)no2)cc1OC | 2.8 | 1 | 3 | 0 | 138*
O=C(Nc1ccc2c(c1)OCCO2)c1ccc2nccnc2c1 | nt | 0.2 | 165* | 80* | 125
Cc1cc(C(=O)Nc2cnc3ccccc3c2)ccc1[N+](=O)[O-] | 2.2 | 1 | 204* | -1 | 137*
CCN(CC)S(=O)(=O)c1cccc(C(=O)N/N=C/c2ccc([N+](=O)[O-])o2)c1 | 1.3 | 1.1 | 15 | -7 | 85
O=c1cc(CN2CCc3ccccc3C2)nc2sccn12 | 3.5* | 1 | 5 | -1 | 95
CCn1c(C)nc2cc(-c3nc4n(n3)Cc3ccccc3-4)ccc21 | 0.19 | 0 | -85 | 98* | 10
CCOC(=O)c1c(OCC)[nH]c2c1cc(O)c1ccccc12 | 0.86 | 1.1 | -17 | -7 | 106
CCSc1ccccc1C(=O)NCc1ccco1 | 0.99 | 1 | 5 | -3 | 97
C=CCOc1c(Cl)cc(CNc2ccc(C)c(Cl)c2)cc1OC | 3.3 | 1.1 | -91 | -8 | 103
